Arrestin-AP2 inh = human beta-arrestin and AP2 interaction inhibition; inhibition, % at 10 µM; FITC-arrestin peptide / GST-AP2 beads, flow cytometry; AP2 beta2 appendage carries R879A mutation; AID 504490; 340,000 compounds, 0.31% hits;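 active = inhibition above a set limit, near 3 SD of compounds lacking own fluorescence, cut at about 54% in these data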;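 note: plate controls were DMSO wells for no effect and 5 µM unlabelled arrestin peptide for full effect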
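Assay system: GST-AP2 R879A bound to glutathione beads, E. coli-expressed; Medium: PBS with 0.05% Tween 20 and 0.1% BSA; Also added: fluorescein-tagged arrestin peptide at 50 nM final; Timing: 12 min plus 1 h, RT; Measured by: flow cytometry, FL1 (488/535 nm); Evaluation: percent drop in bead-associated FITC signal.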
sPLA2-III inh = Inhibits HGIII-sPLA2 liposome hydrolysis, primary screen | Q9NZ20 | 370,000 compounds, 0.56% hits | inhibition, % at 12.2 µM | QFRET BODIPY PC-A2 liposome hydrolysis, fluorescence | AID 743126;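 active = inhibition above mean plus 3 SD of compounds lying within the high and low control bounds, cut at about 19% in these data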;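 note: 0% = median of test compound wells and 100% = no enzyme DMSO wells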
Hep lipid drop = modulators of hepatic lipid droplet formation | AML12 mouse hepatocytes, oleate lipid droplets, BODIPY imaging | inhibition, % at 6.5 µM | 240,000 compounds, 0.4% hits;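 active = lipid droplet intensity inhibited by at least 50%, with more than 500 cells counted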
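Assay system: AML12 mouse liver cells | Compound: 6.5 µM single-point dosing | Schedule: Overnight exposure | Technique: Fluorescence imaging, 20x objective, two fields per well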
M18AAP inhibitor = PfM18AAP enzyme inhibition; recombinant PfM18AAP, H-Glu-NHMec fluorogenic cleavage; inhibition, % at 7.35 µM; 290,000 compounds, 1.2% hits;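 active = inhibition above the campaign mean inhibition over all tested compounds plus 3 SD, cut at about 28% in these data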;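 note: 0% = plate median of test compound wells and 100% = 2 mM ZnCl2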
m5-HT2A agonist = activates the mouse 5-HT2A serotonin receptor; P35363; CHO-K1 mHTR2A beta-arrestin complementation, luminescence; percent of 30 µM serotonin response; 360,000 compounds, 0.66% hits; activation, % at 7.6 µM;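 active = activation above a run cutoff, the mean activation of all tested compounds plus 3 SD, cut at about 14% in these data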;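 note: 0% = plate median of compound wells and 100% = 30 µM serotonin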
CendR NRP1 mod = modulators of CendR peptide binding to human neuropilin-1. FAM-RPARPAR peptide binding to NRP-1, fluorescence polarization. AID 602438. 360,000 compounds, 0.85% hits. inhibition, % at 25 µM;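 active = inhibition or corrected inhibition above about 18%, plus a signal ratio from 0.5 to 1.5, limit read from the data, passing the limit was not always enough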
Target sequence (O14786 whole entry, looked up): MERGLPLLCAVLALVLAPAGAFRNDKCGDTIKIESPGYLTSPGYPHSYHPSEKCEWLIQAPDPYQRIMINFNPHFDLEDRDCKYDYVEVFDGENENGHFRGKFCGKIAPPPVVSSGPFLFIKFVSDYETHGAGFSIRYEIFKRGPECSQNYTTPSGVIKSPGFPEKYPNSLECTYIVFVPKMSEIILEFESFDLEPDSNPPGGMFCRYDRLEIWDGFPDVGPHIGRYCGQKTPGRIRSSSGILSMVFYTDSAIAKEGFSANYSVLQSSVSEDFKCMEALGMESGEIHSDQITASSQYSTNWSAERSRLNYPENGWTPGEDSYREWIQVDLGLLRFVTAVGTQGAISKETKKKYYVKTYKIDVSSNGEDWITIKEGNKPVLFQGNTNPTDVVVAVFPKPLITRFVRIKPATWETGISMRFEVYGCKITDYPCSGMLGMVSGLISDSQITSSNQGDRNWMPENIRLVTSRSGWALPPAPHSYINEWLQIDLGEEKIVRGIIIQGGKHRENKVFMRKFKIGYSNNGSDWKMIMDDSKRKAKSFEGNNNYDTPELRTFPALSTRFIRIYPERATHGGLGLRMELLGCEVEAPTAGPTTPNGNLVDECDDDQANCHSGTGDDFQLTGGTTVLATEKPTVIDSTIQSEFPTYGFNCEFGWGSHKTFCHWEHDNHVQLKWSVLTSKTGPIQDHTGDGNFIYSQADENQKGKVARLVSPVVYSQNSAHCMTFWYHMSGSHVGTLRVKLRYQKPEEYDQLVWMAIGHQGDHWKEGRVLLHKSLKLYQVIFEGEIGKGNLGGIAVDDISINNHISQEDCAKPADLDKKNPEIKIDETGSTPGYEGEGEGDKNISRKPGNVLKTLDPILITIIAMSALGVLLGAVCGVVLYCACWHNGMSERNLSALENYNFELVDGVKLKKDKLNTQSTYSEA
Hep lipid conf = confirmation of inhibitors of hepatic lipid droplet formation. shares compounds with Hep lipid drop. AML12 mouse hepatocytes, BODIPY lipid droplet imaging; droplets induced with 100 µM oleic acid. inhibition, % at 5.2 µM. 870 compounds, 65% hits. AID 463183;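 active = inhibition of lipid droplet metric at least 50%, with more than 300 cells in each of four replicates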;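 note: plate controls were DMSO with oleic acid for no effect and 5 µM Triacsin-C for full effect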
AML12 cytotox = counter-screen for cytotoxicity in AML12 mouse hepatocytes; DAPI nuclear morphology cytotoxicity imaging; active compounds read high; cells fed 100 µM oleate overnight; shares compounds with Hep lipid drop; AID 463200; 870 compounds, 3% hits; z-score at 5 µM; in the data active = z-score above about 6.3;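 note: compound exposure lasted overnight at 37 °C before fixation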
AML12 tox conf = AML12 hepatocyte cytotoxicity, confirmed; shares compounds with Hep lipid drop; AML12 mouse hepatocyte viability, ATP luminescence; cells loaded with 100 µM oleic acid; cytotoxicity, % at 50 µM; 530 tested, under 10 active; AID 463219;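 active = cytotoxicity above 50% in each of four replicates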;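 note: compound exposure lasted overnight at 37 °C before the ATP read; 0% = DMSO-treated cells and 100% = wells with no cells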
The depositor's hits bear a star. Sampled rows, rich in hits. Any-hit rate of the full collection: about 3.3%.

How did CCCc1cc(=O)oc2c(CN3CCN(C)CC3)c(O)ccc12 do in these assays?
Arrestin-AP2 inh: -12; sPLA2-III inh: 1; Hep lipid drop: 0; M18AAP inhibitor: -7; m5-HT2A agonist: -6; CendR NRP1 mod: 7

What do the screens show for `COc1ccc(C(=O)CSc2nnc(CC(=O)Nc3ccccc3OC)n2C)cc1`?
Arrestin-AP2 inh: 17; sPLA2-III inh: -9; Hep lipid drop: 59*; M18AAP inhibitor: 0; m5-HT2A agonist: 3; CendR NRP1 mod: 12; Hep lipid conf: 56; AML12 cytotox: -0.91; AML12 tox conf: 9

What do the screens show for `CC(C)NC(=O)c1cc(-c2ccc(F)cc2OC(C)C)n[nH]1`?
sPLA2-III inh: 2; m5-HT2A agonist: -6; CendR NRP1 mod: 6

What do the screens show for `Cc1oc2cc3oc(=O)cc(C)c3cc2c1C`?
Arrestin-AP2 inh: 2; sPLA2-III inh: -1; Hep lipid drop: -1; M18AAP inhibitor: -3; m5-HT2A agonist: 4; CendR NRP1 mod: -2

What do the screens show for `Cc1c(C(=O)O)sc2nc3n(c(=O)c12)CCC(C)CC3` (stereo not given)?
Arrestin-AP2 inh: 17; sPLA2-III inh: 2; Hep lipid drop: 93*; M18AAP inhibitor: -2; m5-HT2A agonist: 6; CendR NRP1 mod: -5; Hep lipid conf: 27; AML12 cytotox: -0.37

Results for C[C@@H](NC(=O)c1nc[nH]c1C(=O)NCCCCCNC(=O)OC(C)(C)C)c1ccccc1 ?
Arrestin-AP2 inh: 2; sPLA2-III inh: -7; m5-HT2A agonist: 7; CendR NRP1 mod: 7

What do the screens show for `COc1ccc(CCNC(=O)c2cc3c(F)cccc3s2)cc1OC`?
Arrestin-AP2 inh: 1; sPLA2-III inh: -6; Hep lipid drop: 77*; M18AAP inhibitor: -9; m5-HT2A agonist: 0; CendR NRP1 mod: 0; Hep lipid conf: 74*; AML12 cytotox: -0.2; AML12 tox conf: 3

Results for CCOc1ccc(C(=O)C(C)OC(=O)CN2C(=O)NC(C)(C)C2=O)cc1 (stereo not given) ?
Arrestin-AP2 inh: -12; sPLA2-III inh: 2; m5-HT2A agonist: 3; CendR NRP1 mod: 7

Results for Cc1cccc(NC(=O)CSc2nnc(C)c(=O)n2N)c1 ?
Arrestin-AP2 inh: 18; sPLA2-III inh: 0; Hep lipid drop: 56*; M18AAP inhibitor: 1; m5-HT2A agonist: 1; CendR NRP1 mod: 7; Hep lipid conf: 46; AML12 cytotox: 0.049; AML12 tox conf: 7

What do the screens show for `O=C(Nc1cccc(Cn2cccn2)c1)c1cc2c(s1)CCCC2`?
Arrestin-AP2 inh: 14; sPLA2-III inh: -19; Hep lipid drop: 55*; M18AAP inhibitor: -6; m5-HT2A agonist: -1; CendR NRP1 mod: -7; Hep lipid conf: 57; AML12 cytotox: -0.11; AML12 tox conf: 26

What do the screens show for `CSc1nc2ccccc2n1CC(=O)Nc1c(C)cccc1C`?
Arrestin-AP2 inh: 0; sPLA2-III inh: 5; Hep lipid drop: 55*; M18AAP inhibitor: 6; m5-HT2A agonist: 3; CendR NRP1 mod: 10; Hep lipid conf: 50; AML12 cytotox: 0.047

Results for COCCN1C[C@@H](CO)O[C@@H](n2cnc3c(NCCO)ncnc32)C1 ?
sPLA2-III inh: 9; m5-HT2A agonist: -1; CendR NRP1 mod: 3

Results for CC(Sc1nnc(Nc2ccccc2)s1)C(=O)Nc1nc(-c2ccccc2)cs1 (stereo not given) ?
Arrestin-AP2 inh: 18; sPLA2-III inh: -6; Hep lipid drop: 54*; M18AAP inhibitor: 3; m5-HT2A agonist: 2; CendR NRP1 mod: -7; Hep lipid conf: 96*; AML12 cytotox: -0.7; AML12 tox conf: 12

How did COCc1[nH]nc2c1C(c1ccc(F)cc1)NC2=O (stereo not given) do in these assays?
sPLA2-III inh: 9

What do the screens show for `CCCCCCC(=O)N=Nc1c(O)[nH]c2ccc([N+](=O)[O-])cc12`?
Arrestin-AP2 inh: 13; sPLA2-III inh: 7; Hep lipid drop: 13; M18AAP inhibitor: -1; m5-HT2A agonist: 3; CendR NRP1 mod: 13

How did CCNC(=S)N1CCc2cc(OC)c(OC)cc2C1COc1ccc(F)cc1 (stereo not given) do in these assays?
Arrestin-AP2 inh: 15; sPLA2-III inh: 2; Hep lipid drop: 60*; M18AAP inhibitor: 5; m5-HT2A agonist: -6; CendR NRP1 mod: -4; Hep lipid conf: 97*; AML12 cytotox: -0.0057; AML12 tox conf: 3

What do the screens show for `COc1ccc(C(C#N)N2CCOCC2)cc1` (stereo not given)?
Arrestin-AP2 inh: 5; sPLA2-III inh: 10; Hep lipid drop: 53*; M18AAP inhibitor: -2; m5-HT2A agonist: 2; CendR NRP1 mod: -2; Hep lipid conf: 26; AML12 cytotox: -1.1

How did Fc1cccc(/C=N/Nc2ccc(Cl)nn2)c1 do in these assays?
Arrestin-AP2 inh: -4; sPLA2-III inh: 3; Hep lipid drop: -22; M18AAP inhibitor: 9; m5-HT2A agonist: -7; CendR NRP1 mod: 3

Results for O=C(CN1C(=O)NC2(CCOc3ccccc32)C1=O)c1ccc(Br)cc1 (stereo not given) ?
Arrestin-AP2 inh: 27; sPLA2-III inh: -6; Hep lipid drop: 66*; M18AAP inhibitor: 2; m5-HT2A agonist: -1; CendR NRP1 mod: 16; Hep lipid conf: 102*; AML12 cytotox: 0.18; AML12 tox conf: 16

What do the screens show for `O=C(O)c1cccc(S(=O)(=O)N2CCCC2)c1`?
Arrestin-AP2 inh: 25; M18AAP inhibitor: -7; m5-HT2A agonist: -2; CendR NRP1 mod: 4

What do the screens show for `CC(C)Cc1cc(C(=O)Nc2cc(Cl)ccc2Cl)no1`?
Arrestin-AP2 inh: -2; sPLA2-III inh: 12; Hep lipid drop: -6; M18AAP inhibitor: 1; m5-HT2A agonist: -3; CendR NRP1 mod: -13
